Where two headings read alike, the source gives them in different places.
Key:
thrombin generation = experiment: Thrombin generation assay; format: biochemical; conditions: 70% human platelet-poor plasma, mean ± SD; for Cmax: read-out: Tmax EC2x (concentration of inhibitor required to double the time at which Cmax occurs)
male CD-1 mice [1] = experiment: Mouse iron-chloride-induced arterial thrombosis model; format: in vivo
male SD rats [2] = experiment: Arteriovenous shunt; format: in vivo; conditions: rat, 3 mg/kg infusion
male SD rats [3] = experiment: Inferior vena cava; format: in vivo; conditions: rat
male SD rats [4] = conditions: rat, cited from earlier work
male SD rats [5] = conditions: rat, cited from earlier work; remark: listed apart in the source
male SD rats [6] = experiment: Platelet status in AV shunt model; format: in vivo; conditions: rat, vehicle approximately 20%
male CD-1 mice [7] = experiment: Thrombin-induced thromboembolism mouse model; format: in vivo; conditions: 4.5 mg/kg IV, 30 min observation, human α-thrombin 1.75 U/g
In short: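 Mice anaesthetised with 1:1 ketamine:xylazine. Test compound given by tail-vein injection; 30 s later human α-thrombin in PBS (1.75 U/g body weight) or PBS alone injected slowly. Mortality observed for 30 min; animals alive at 30 min scored as survivors and euthanised by cervical dislocation. Results expressed as percent survival; n = 12 per treatment group.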

[8] = system: thrombin-mediated platelet activation; experiment: In vitro platelet activation in whole blood; format: cell-based; conditions: read-out: EC50 inhibition of platelet activation, Mouse blood—Thrombin; 20% whole blood; mean ± SD
[9] = system: TF-mediated platelet activation; experiment: In vitro platelet activation in whole blood; format: cell-based, human; conditions: mean ± SD
[10] = system: thrombin-mediated platelet activation; experiment: In vitro platelet activation in whole blood; format: cell-based, human; conditions: mean ± SD
[11] = system: thrombin-mediated platelet activation; experiment: In vitro platelet activation in whole blood; format: cell-based; conditions: read-out: EC50 inhibition of platelet activation, Rat blood—Thrombin; 20% whole blood; mean ± SD

Question: Which EC50 (thrombin generation; read-out: Cmax EC50) does the source give for `COc1ccc(-n2nc(C(N)=O)c3c2C(=O)N(c2ccc(N4CCCCC4=O)cc2)CC3)cc1` [Apixaban, apixaban] here?
Answer: 100 ± 100 nM

Question: And the EC50 (thrombin generation; read-out: ETP EC50)?
Answer: 470 ± 10 nM

Question: What about the Cmax (thrombin generation) of the same compound?
Answer: 70 ± 40 nM

Question: What about the occlusion time (male CD-1 mice [1]; 6 mg/kg infusion) of the same compound?
Answer: > 30 min

Question: And the “inhibition of thrombus formation” value (male SD rats [2])?
Answer: about 90%

Question: And the “inhibition of thrombus formation” value (male SD rats [3]; 3 mg/kg/infusion)?
Answer: 90%

Question: And the “inhibition of thrombus formation, literature value” (male SD rats [4]; 3 mg/kg/infusion)?
Answer: ~ 80%

Question: What about the “inhibition of thrombus formation, literature” value (male SD rats [5]; ref 47 (Shumacher et al. 2010)) of the same compound?
Answer: about 60%

Question: What does the source list for `CC1CNc2c(cccc2S(=O)(=O)N[C@@H](CCCNC(=N)N)C(=O)N2CC[C@@H](C)C[C@@H]2C(=O)O)C1` (some centres unmarked) [Argatroban, argatroban]?
Answer: activated platelets (average over time points) (male SD rats [6]; 2 mg/kg IV): < 10%; EC50 (thrombin generation; read-out: Cmax EC50): 350 ± 140 nM; EC50 (thrombin generation; read-out: ETP EC50): 360 ± 162 nM; Cmax (thrombin generation): 454 ± 240 nM; treated mice in which mortality was prevented (male CD-1 mice [7]): 91%; occlusion time (male CD-1 mice [1]; 4 mg/kg): > 30 min

Question: With `[H]/N=C(/N)c1ccc(NCc2nc3cc(C(=O)N(CCC(=O)O)c4ccccn4)ccc3n2C)cc1` [Dabigatran, dabigatran] as the compound, how does the “activated platelets (average over time points)” value (male SD rats [6]; 0.1 mg/kg IV) read?
Answer: < 10%

Question: What about the EC50 (thrombin generation; read-out: Cmax EC50) of the same compound?
Answer: 450 ± 450 nM

Question: What about the EC50 (thrombin generation; read-out: ETP EC50) of the same compound?
Answer: 310 ± 240 nM

Question: And the Cmax (thrombin generation)?
Answer: 240 ± 240 nM

Question: What about the EC50 [8] of the same compound?
Answer: 21 ± 10 nM

Question: And the occlusion time (male CD-1 mice [1]; 0.2 mg/kg)?
Answer: > 30 min

Question: What about the ED50 thrombus formation (male SD rats [3]; IV administration) of the same compound?
Answer: 0.01 mg/kg

Question: And the EC50 ([9]; read-out: EC50 inhibition of platelet activation, Human blood (76%)—TF, 76% whole blood)?
Answer: 29 ± 3 nM

Question: And the EC50 ([9]; read-out: EC50 inhibition of platelet activation, Human blood—TF, 20% whole blood)?
Answer: 23 ± 6 nM

Question: And the EC50 ([10]; read-out: EC50 inhibition of platelet activation, Human blood (76%)—Thrombin, 76% whole blood)?
Answer: 14 ± 1 nM

Question: And the EC50 ([10]; read-out: EC50 inhibition of platelet activation, Human blood—Thrombin, 20% whole blood)?
Answer: 35 ± 10 nM

Question: And the EC50 [11]?
Answer: 27 ± 10 nM

Question: What about the “EC50 in AV shunt model, literature” value (male SD rats [4]) of the same compound?
Answer: ~ 0.04 mg/kg

Question: What about the “ED50, value published by the manufacturer” value (male SD rats [5]; IV) of the same compound?
Answer: 0.033 mg/kg

Question: For `O=C(NC[C@H]1CN(c2ccc(N3CCOCC3=O)cc2)C(=O)O1)c1ccc(Cl)s1` [Rivaroxaban, rivaroxaban], which EC50 (thrombin generation; read-out: Cmax EC50) is on record?
Answer: 100 ± 100 nM

Question: What about the EC50 (thrombin generation; read-out: ETP EC50) of the same compound?
Answer: 310 ± 140 nM

Question: And the Cmax (thrombin generation)?
Answer: 100 ± 30 nM

Question: And the “EC50 in AV shunt model, literature value” (male SD rats [4])?
Answer: 0.3 mg/kg

From paper PMC7936662 (Thrombosis research, 2020)
